Legend:
1A9 = experiment: Antiproliferative activity against human 1A9 cells after 4 days by SRB assay; assay type: functional, cell-based; conditions: 1A9, 96 h
Method in brief: (§1)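 Compounds were tested as HCl salts and dosed from DMSO. Cells were 1A9 ovarian and MCF-7 breast cancer lines. IC50 is the mean of two independent determinations.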

MCF7 = experiment: Antiproliferative activity against human MCF7 cells after 4 days by SRB assay; assay type: functional, cell-based; conditions: MCF7, 96 h; method in brief: as §1
[1] = Inhibition of tubulin polymerization
[2] = Anticancer activity against human KBV1 cells expressing P-gp; assay type: functional, cell-based; conditions: KB-V1

Structure (SMILES)	IC50 (1A9)	IC50 (MCF7)	IC50 [1]	IC50 [2]
CC[C@H](C)[C@H](NC(=O)[C@@H](C)N(C)C)C(=O)N[C@H](CC(=O)c1nc(C(=O)N[C@@H](Cc2ccccc2)CC(C)(C)C(=O)O)cs1)C(C)C	14200 nM	12200 nM	8500 nM	
CC[C@H](C)[C@H](NC(=O)[C@@H](C)N(C)C)C(=O)N[C@H](CC(=O)c1nc(C(=O)N[C@@H](Cc2ccccc2)C[C@H](C)C(=O)O)cs1)C(C)C	> 50000 nM		3600 nM	
CC[C@H](C)[C@H](NC(=O)[C@H]1CCCCN1C)C(=O)N[C@H](C[C@H](O)c1nc(C(=O)N[C@@H](Cc2ccccc2)C[C@H](C)C(=O)O)cs1)C(C)C	5100 nM	8100 nM	1300 nM	
CC[C@H](C)[C@H](NC(=O)[C@@H](C)N(C)C)C(=O)NC(CC(=O)c1nc(C(=O)N[C@H](CCC(=O)O)Cc2ccccc2)cs1)C(C)C (single isomer, unassigned)	300 nM	170 nM	12500 nM	
CN[C@H](C(=O)N[C@H](C(=O)N(C)[C@H](/C=C(\C)C(=O)O)C(C)C)C(C)(C)C)C(C)(C)c1ccccc1 [TALTOBULIN]	0.2 nM	0.15 nM	700 nM	
CC[C@H](C)[C@H](NC(=O)[C@H]1CCCCN1C)C(=O)N(COC(=O)CC(C)C)[C@H](C[C@@H](OC(C)=O)c1nc(C(=O)N[C@@H](Cc2ccccc2)C[C@H](C)C(=O)O)cs1)C(C)C [TUBULYSIN D]				0.31 nM
CC[C@H](C)[C@H](NC(=O)[C@H]1CCCCN1C)C(=O)N[C@H](C[C@@H](OC(C)=O)c1nc(C(=O)N[C@@H](Cc2ccccc2)C[C@H](C)C(=O)O)cs1)C(C)C [TUBULYSIN U]	0.65 nM	0.4 nM	1900 nM	
CC[C@H](C)[C@H](NC(=O)[C@H]1CCCCN1C)C(=O)N[C@H](C[C@@H](O)c1nc(C(=O)N[C@@H](Cc2ccccc2)C[C@H](C)C(=O)O)cs1)C(C)C [TUBULYSIN V]	120 nM	240 nM	1100 nM	
